Measured values from ChEMBL document CHEMBL1137735, “Novel 4H-1,3,4-oxadiazin-5(6H)-ones with hydrophobic and long alkyl chains: design, synthesis, and bioactive diversity on inhibition of monoamine oxidase, chitin biosynthesis and tumor cell” (Eur J Med Chem, 2009).
Activity calls are given as the source filed them. The rule behind the calls is not given here.

Experiments:
Rattus norvegicus [1] = species: Rattus norvegicus; experiment: Inhibition of rat brain mitochondrial MAO at 0.008 mmol/L by kynuramine fluorimetric assay
Rattus norvegicus [2] = species: Rattus norvegicus; experiment: Inhibition of rat brain mitochondrial MAO at 0.08 mmol/L by kynuramine fluorimetric assay
Rattus norvegicus [3] = species: Rattus norvegicus; experiment: Inhibition of rat brain mitochondrial MAO at 0.8 mmol/L by kynuramine fluorimetric assay
[4] = Inhibition of rat brain mitochondrial MAO by kynuramine fluorimetric assay
A549 = experiment: Cytotoxicity against human A549 cells by SRB assay; format: functional, cell-based
In short: (§1)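 Growth inhibition of human lung A-549 and prostate PC-3 cancer cell lines, read out by sulforhodamine B dye staining; IC50 taken as the concentration giving 50% inhibition.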

Saccharomyces cerevisiae [5] = experiment: Inhibition of chitin synthase-mediated chitin synthesis in yeast at 250 uM by high throughput assay
In short: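 Yeast Saccharomyces cerevisiae cell extracts used as chitin synthase source in a modified non-radioactive chitin synthase assay; compounds screened at a single fixed level.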

PC-3 = experiment: Cytotoxicity against human PC3 cells by SRB assay; format: functional, cell-based; in short: as §1
Saccharomyces cerevisiae [6] = experiment: Inhibition of chitin synthase-mediated chitin synthesis in yeast by high throughput assay
In short: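 Enzyme source is Saccharomyces cerevisiae cell extract, run in a modified non-radioactive chitin synthase assay; five serial dilutions per compound tested to follow concentration dependence.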

Rattus norvegicus [7] = species: Rattus norvegicus; experiment: Inhibition of rat brain mitochondrial MAO at 0.01 mmol/L by kynuramine fluorimetric assay
Rattus norvegicus [8] = species: Rattus norvegicus; experiment: Inhibition of rat brain mitochondrial MAO at 0.1 mmol/L by kynuramine fluorimetric assay
Rattus norvegicus [9] = species: Rattus norvegicus; experiment: Inhibition of rat brain mitochondrial MAO at 1 mmol/L by kynuramine fluorimetric assay

Row | Compound | IC50 [4] [µM] | inhibition (Saccharomyces cerevisiae [5]) | inhibition (Rattus norvegicus [7]) [%] | inhibition (Rattus norvegicus [8]) [%] | inhibition (Rattus norvegicus [9]) [%] | further results
1 | CCCCC(CCCC)N1N=C(c2ccc(Cl)cc2)OCC1=O | 420 | Active | – | – | – | inhibition (Rattus norvegicus [1]): 11.2%; inhibition (Rattus norvegicus [2]): 28.2%; inhibition (Rattus norvegicus [3]): 58.8%; IC50 (A549): 24.8 µM
2 | CCc1ccc(C2=NN(CCC#N)C(=O)CO2)cc1 | 430 | Active | – | – | – | inhibition (Rattus norvegicus [1]): 9.73%; inhibition (Rattus norvegicus [2]): 25.5%; inhibition (Rattus norvegicus [3]): 59.7%; IC50 (A549): > 100 µM; IC50 (PC-3): > 100 µM
3 | CCCCC(CCCC)N1N=C(c2ccc(Cl)cc2Cl)OCC1=O | – | Active | – | – | – | –
4 | N#CCCN1N=C(c2ccccc2)OCC1=O | – | – | – | – | – | Activity (Saccharomyces cerevisiae [5]): Active
5 | CCCCC(CCCC)N1N=C(c2cc(C)cc(C)c2)OCC1=O | – | Active | – | – | – | –
6 | C[C@@H]([C@H](N)C(=O)N[C@H](C(=O)O)[C@H]1O[C@@H](n2ccc(=O)[nH]c2=O)[C@H](O)[C@@H]1O)[C@H](O)c1ccc(O)cn1 | – | – | – | – | – | inhibition (Saccharomyces cerevisiae [6]): Dose-dependent effect
7 | CCCCC(CCCC)NNC(=O)c1ccc(Cl)cc1Cl | – | – | 9.33 | 3.52 | 10.5 | –
8 | CCCCC(CCCC)N1N=C(c2cc(OC)c(OC)c(OC)c2)OCC1=O | 410 | Active | – | – | – | inhibition (Rattus norvegicus [1]): 14%; inhibition (Rattus norvegicus [2]): 23.5%; inhibition (Rattus norvegicus [3]): 61.4%; IC50 (A549): 9.91 µM; IC50 (PC-3): 14.4 µM
9 | CCCCC(CCCC)N1N=C(c2ccc3c(c2)OCO3)OCC1=O | – | Active | – | – | – | –
10 | CCCCC(CCCC)NNC(=O)c1cccnc1OCC | – | – | 0 | 6.09 | 21.7 | –
11 | CCCCC(CCCC)N1N=C(c2cccnc2OCC)OCC1=O | – | 98% | – | – | – | inhibition (Saccharomyces cerevisiae [6]): Dose-dependent effect
12 | CCCCOC(=O)CCN1N=C(c2cccc(C)c2)OCC1=O | – | 95% | – | – | – | inhibition (Saccharomyces cerevisiae [6]): Dose-dependent effect
13 | CCCCC(CCCC)NNC(=O)c1ccc2c(c1)OCO2 | – | – | 0 | 13.8 | 62.8 | –
14 | CCCCC(CCCC)NNC(=O)c1ccc2ccccc2c1 | – | – | 0 | 8.47 | 33.1 | –
15 | O=C(NC(=O)c1c(F)cccc1F)Nc1ccc(Cl)cc1 | – | inactive | – | – | – | –
16 | CCc1ccc(C(=O)NNCCC#N)cc1 | 240 | – | 2.8 | 37 | 71.2 | –
17 | CCCCC(CCCC)NNC(=O)c1ccccc1Cl | – | – | 6.4 | 5.13 | 14.2 | –
18 | CCCCC(CCCC)NNC(=O)c1ccc(Cl)cc1 | 2610 | – | 7.52 | 2.71 | 28.6 | –
19 | CCCCC(CCCC)N1N=C(c2ccc(CC)cc2)OCC1=O | – | Active | – | – | – | –
20 | CCCCC(CCCC)NNC(=O)c1cc(OC)c(OC)c(OC)c1 | 2300 | – | 4.67 | 8.16 | 35.5 | –
21 | CCCCC(CCCC)N1N=C(c2ccc3ccccc3c2)OCC1=O | 600 | Active | – | – | – | inhibition (Rattus norvegicus [1]): 12.8%; inhibition (Rattus norvegicus [2]): 20.3%; inhibition (Rattus norvegicus [3]): 54.6%; IC50 (A549): > 100 µM; IC50 (PC-3): 42.5 µM
